Results published in ChEMBL document CHEMBL4004830 (J Med Chem, 2017).

Experiments:
[1] = test system: MV4-11; test: Growth inhibition of human MV4-11 cells after 72 hrs by resazurin assay; type: functional; conditions: MV4-11, 72 h
Outline: (§1)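 72 h antiproliferation assay, resazurin read-out for MV4-11 and MTT read-out for MDA-MB-453; values from at least two replicates.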

[2] = test system: MDA-MB-453; test: Growth inhibition of human MDA-MB-453 cells after 72 hrs by MTT assay; type: functional; conditions: MDA-MB-453, 72 h; outline: as §1
[3] = test system: MCF7; test: Growth inhibition of human MCF7 cells after 72 hrs by resazurin or MTT assay; type: functional; conditions: MCF7, 72 h
[4] = test system: MDA-MB-468; test: Growth inhibition of human MDA-MB-468 cells after 72 hrs by resazurin or MTT assay; type: functional; conditions: MDA-MB-468, 72 h
[5] = test system: MOLM-13; test: Growth inhibition of human MOLM13 cells after 72 hrs by resazurin or MTT assay; type: functional; conditions: MOLM-13, 72 h
[6] = test system: NB-4; test: Growth inhibition of human NB4 cells after 72 hrs by resazurin or MTT assay; type: functional; conditions: NB-4, 72 h
[7] = Growth inhibition of human M229 cells after 72 hrs by resazurin or MTT assay; type: functional; conditions: M229, 72 h
[8] = Growth inhibition of human M238 cells after 72 hrs by resazurin or MTT assay; type: functional; conditions: M238, 72 h
[9] = Growth inhibition of human M249 cells after 72 hrs by resazurin or MTT assay; type: functional; conditions: M249, 72 h
[10] = Growth inhibition of human M249R cells after 72 hrs by resazurin or MTT assay; type: functional; conditions: M249, 72 h
[11] = test system: A2780; test: Growth inhibition of human A2780 cells after 72 hrs by resazurin or MTT assay; type: functional; conditions: A2780, 72 h
[12] = test system: DU-145; test: Growth inhibition of human DU145 cells after 72 hrs by resazurin or MTT assay; type: functional; conditions: DU-145, 72 h
[13] = test system: PC-3; test: Growth inhibition of human PC3 cells after 72 hrs by resazurin or MTT assay; type: functional; conditions: PC-3, 72 h
[14] = Growth inhibition of nontransformed human BPH1 cells after 72 hrs by resazurin or MTT assay; type: cell-based; conditions: BPH-1 cells (nontransformed)
[15] = Growth inhibition of human MRC5 cells after 72 hrs by resazurin or MTT assay; type: cell-based
[16] = test system: MV4-11; test: Cell cycle arrest in human MV4-11 cells assessed as accumulation at sub-G1 phase at GI50 after 24 hrs by propidium iodide staining based flow cytometry (reference value: 0.91%); type: functional
Outline: (§2)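 MV4-11 cells were treated with increasing concentrations for 24 h. Cells were then harvested, fixed and stained with propidium iodide before flow cytometric cell cycle analysis.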

[17] = test system: MV4-11; test: Cell cycle arrest in human MV4-11 cells assessed as accumulation at G1 phase at GI50 after 24 hrs by propidium iodide staining based flow cytometry (reference value: 58.99%); type: functional; outline: as §2
[18] = test system: MV4-11; test: Cell cycle arrest in human MV4-11 cells assessed as accumulation at G2/M phase at GI50 after 24 hrs by propidium iodide staining based flow cytometry (reference value: 18.11%); type: functional; outline: as §2
[19] = test system: MV4-11; test: Cell cycle arrest in human MV4-11 cells assessed as accumulation at sub-G1 phase at 5 times GI50 after 24 hrs by propidium iodide staining based flow cytometry (reference value: 0.91%); type: functional; outline: as §2
[20] = test system: MV4-11; test: Cell cycle arrest in human MV4-11 cells assessed as accumulation at G1 phase at 5 times GI50 after 24 hrs by propidium iodide staining based flow cytometry (reference value: 58.99%); type: functional; outline: as §2
[21] = test system: MV4-11; test: Cell cycle arrest in human MV4-11 cells assessed as accumulation at S phase at 5 times GI50 after 24 hrs by propidium iodide staining based flow cytometry (reference value: 21.97%); type: functional; outline: as §2
[22] = test system: MV4-11; test: Cell cycle arrest in human MV4-11 cells assessed as accumulation at G2/M phase at 5 times GI50 after 24 hrs by propidium iodide staining based flow cytometry (reference value: 18.11%); type: functional; outline: as §2
[23] = test system: MV4-11; test: Cell cycle arrest in human MV4-11 cells assessed as accumulation at sub-G1 phase at 10 times GI50 after 24 hrs by propidium iodide staining based flow cytometry (reference value: 0.91%); type: functional; outline: as §2
[24] = test system: MV4-11; test: Cell cycle arrest in human MV4-11 cells assessed as accumulation at G1 phase at 10 times GI50 after 24 hrs by propidium iodide staining based flow cytometry (reference value: 58.99%); type: functional; outline: as §2
[25] = test system: MV4-11; test: Cell cycle arrest in human MV4-11 cells assessed as accumulation at S phase at 10 times GI50 after 24 hrs by propidium iodide staining based flow cytometry (reference value: 21.97%); type: functional; outline: as §2
[26] = test system: MV4-11; test: Cell cycle arrest in human MV4-11 cells assessed as accumulation at G2/M phase at 10 times GI50 after 24 hrs by propidium iodide staining based flow cytometry (reference value: 18.11%); type: functional; outline: as §2
[27] = test system: MV4-11; test: Induction of apoptosis in human MV4-11 cells assessed as viable cells at GI50 after 24 hrs by annexin V/propidium iodide staining based flow cytometry (reference value: 93.05%); type: functional
[28] = test system: MV4-11; test: Induction of apoptosis in human MV4-11 cells assessed as early apoptotic cells at GI50 after 24 hrs by annexin V/propidium iodide staining based flow cytometry (reference value: 2.01%); type: functional
[29] = test system: MV4-11; test: Induction of apoptosis in human MV4-11 cells assessed as late apoptotic cells at GI50 after 24 hrs by annexin V/propidium iodide staining based flow cytometry (reference value: 4.87%); type: functional
[30] = test system: MV4-11; test: Induction of apoptosis in human MV4-11 cells assessed as necrotic cells at GI50 after 24 hrs by annexin V/propidium iodide staining based flow cytometry (reference value: 0.06%); type: functional
[31] = test system: MV4-11; test: Induction of apoptosis in human MV4-11 cells assessed as viable cells at 5 times GI50 after 24 hrs by annexin V/propidium iodide staining based flow cytometry (reference value: 93.05%); type: functional
[32] = test system: MV4-11; test: Induction of apoptosis in human MV4-11 cells assessed as early apoptotic cells at 5 times GI50 after 24 hrs by annexin V/propidium iodide staining based flow cytometry (reference value: 2.01%); type: functional
[33] = test system: MV4-11; test: Induction of apoptosis in human MV4-11 cells assessed as late apoptotic cells at 5 times GI50 after 24 hrs by annexin V/propidium iodide staining based flow cytometry (reference value: 4.87%); type: functional
[34] = test system: MV4-11; test: Induction of apoptosis in human MV4-11 cells assessed as necrotic cells at 5 times GI50 after 24 hrs by annexin V/propidium iodide staining based flow cytometry (reference value: 0.06%); type: functional
[35] = test system: MV4-11; test: Induction of apoptosis in human MV4-11 cells assessed as viable cells at 10 times GI50 after 24 hrs by annexin V/propidium iodide staining based flow cytometry (reference value: 93.05%); type: functional
[36] = test system: MV4-11; test: Induction of apoptosis in human MV4-11 cells assessed as early apoptotic cells at 10 times GI50 after 24 hrs by annexin V/propidium iodide staining based flow cytometry (reference value: 2.01%); type: functional
[37] = test system: MV4-11; test: Induction of apoptosis in human MV4-11 cells assessed as late apoptotic cells at 10 times GI50 after 24 hrs by annexin V/propidium iodide staining based flow cytometry (reference value: 4.87%); type: functional
[38] = test system: MV4-11; test: Induction of apoptosis in human MV4-11 cells assessed as necrotic cells at 10 times GI50 after 24 hrs by annexin V/propidium iodide staining based flow cytometry (reference value: 0.06%); type: functional

Structure (SMILES)	GI50 [1]	GI50 [2]	GI50 [3]	GI50 [4]	GI50 [5]	GI50 [6]	GI50 [7]	GI50 [8]	GI50 [9]	GI50 [10]	GI50 [11]	GI50 [12]	GI50 [13]	GI50 at 72 h [14]	GI50 at 72 h [15]	Activity [16]	Activity [17]	Activity [18]	Activity [19]	Activity [20]	further results
Cc1nc(NC2CCCC2)sc1-c1ccnc(Nc2ccc(N3CCOCC3)cn2)n1	209 nM	3680 nM	1890 nM	> 10000 nM	385 nM	681 nM	150 nM	2200 nM	82 nM	38 nM	58 nM	> 10000 nM	150 nM	> 10000 nM	> 10000 nM	3.43%	63.57%	15.3%	4.09%	71.66%	Activity [21]: 13.85%; Activity [22]: 10.91%; Activity [23]: 2.6%; Activity [24]: 81.18%; Activity [25]: 10.53%; Activity [26]: 5.75%; Activity [27]: 92.71%; Activity [28]: 2.33%; Activity [29]: 4.9%; Activity [30]: 0.06%; Activity [31]: 90.43%; Activity [32]: 2.37%; Activity [33]: 7.03%; Activity [34]: 0.16%; Activity [35]: 89.53%; Activity [36]: 2.83%; Activity [37]: 7.27%; Activity [38]: 0.35%
CC(=O)c1c(C)c2cnc(Nc3ccc(N4CCNCC4)cn3)nc2n(C2CCCC2)c1=O [PALBOCICLIB]	50 nM	326 nM	557 nM	5960 nM	62 nM	66 nM	1220 nM	1970 nM	1990 nM	2960 nM	32 nM	5790 nM	71 nM	7440 nM	> 10000 nM	1.32%	75.13%	11.49%	1.81%	88.99%	Activity [21]: 5.07%; Activity [22]: 4.13%; Activity [23]: 1.72%; Activity [24]: 89.5%; Activity [25]: 4.67%; Activity [26]: 4.12%; Activity [27]: 90.99%; Activity [28]: 2.54%; Activity [29]: 6.28%; Activity [30]: 0.17%; Activity [31]: 90.49%; Activity [32]: 2.14%; Activity [33]: 7.16%; Activity [34]: 0.21%; Activity [35]: 89.91%; Activity [36]: 2.31%; Activity [37]: 7.65%; Activity [38]: 0.12%
